Holding throughout (type): functional
For assay [1], the system named is Klebsiella pneumoniae. The assay can be described thus: Antibacterial activity against recultured Klebsiella pneumoniae at MIC after 3 to 4 days by agar well diffusion method.
Assay [2] relates to Staphylococcus aureus. The assay is described as follows: Antibacterial activity against Staphylococcus aureus ATCC 25923 after 16 to 18 hrs by serial plate dilution method. In a few lines:
(§1)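 Drug serially diluted in Mueller–Hinton broth in tubes, adjusted to pH 5.0 with phosphate buffer. Inoculated with standardized bacterial suspension and incubated 16–18 h at 37 °C. MIC taken as lowest concentration with no visible growth.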

Assay [3] has as its system Talaromyces marneffei. The assay is described as follows: Antifungal activity against recultured Penicillium marneffei by serial plate dilution method.
Assay [4] concerns Escherichia coli. The assay can be described thus: Antibacterial activity against Escherichia coli ATCC 25922 after 16 to 18 hrs by serial plate dilution method. Put shortly: as §1
In assay [5] the test system is Aspergillus flavus. The assay is described as follows: Antifungal activity against Aspergillus flavus NCIM 524 by serial plate dilution method.
In assay [6] the test system is Escherichia coli. The assay is described as follows: Antibacterial activity against Escherichia coli ATCC 25922 at MIC after 3 to 4 days by agar well diffusion method.
For assay [7], the system named is Aspergillus flavus. The assay can be described thus: Antifungal activity against Aspergillus flavus NCIM 524 at MIC after 3 to 4 days by agar well diffusion method. Put shortly:
(§2)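 Sabouraud agar (peptone, D-glucose, agar; pH 5.7) seeded with spore suspension made by transferring a loopful of fungus to 3 mL normal saline. Excess decanted, plates dried 1 h at 37 °C. Compounds in DMSO at MIC added to punched wells; DMSO control. Triplicate plates kept 3–4 days at 37 °C.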

For assay [8], the system named is Staphylococcus aureus. The assay can be described thus: Antibacterial activity against Staphylococcus aureus ATCC 25923 at MIC after 3 to 4 days by agar well diffusion method.
In assay [9] the test system is Klebsiella pneumoniae. The assay can be described thus: Antibacterial activity against recultured Klebsiella pneumoniae after 16 to 18 hrs by serial plate dilution method. Put shortly: as §1
The subject of assay [10] is Trichophyton mentagrophytes. The assay can be described thus: Antifungal activity against recultured Trichophyton mentagrophytes at MIC after 3 to 4 days by agar well diffusion method. Put shortly: as §2
In assay [11] the test system is Pseudomonas aeruginosa. The assay can be described thus: Antibacterial activity against Pseudomonas aeruginosa ATCC 27853 at MIC after 3 to 4 days by agar well diffusion method.
Assay [12] deals with Trichophyton mentagrophytes. The assay can be described thus: Antifungal activity against recultured Trichophyton mentagrophytes by serial plate dilution method.
Assay [13] relates to Aspergillus fumigatus. The assay can be described thus: Antifungal activity against Aspergillus fumigatus NCIM 902 at MIC after 3 to 4 days by agar well diffusion method. Put shortly: as §2
The test system of assay [14] is Aspergillus fumigatus. The assay can be described thus: Antifungal activity against Aspergillus fumigatus NCIM 902 by serial plate dilution method.
Assay [15] relates to Talaromyces marneffei. The assay is described as follows: Antifungal activity against recultured Penicillium marneffei at MIC after 3 to 4 days by agar well diffusion method. Put shortly: as §2
The test system of assay [16] is Pseudomonas aeruginosa. The assay can be described thus: Antibacterial activity against Pseudomonas aeruginosa ATCC 27853 after 16 to 18 hrs by serial plate dilution method. In a few lines: as §1

In brackets after ≈: the same amount, converted by molar mass. Bounds are passed on as bounds.

As to `FC(F)(F)c1cccc2c(N3CCC(N4CCOCC4)CC3)c(-c3nnc(S)n3-c3ccccc3)cnc12`, the “inhibition zone (IZ)” value in the assay on Klebsiella pneumoniae [1] worked out at 16 mm; in the assay with Escherichia coli [6] it was 20 mm; in the assay with Aspergillus flavus [7], 16 mm; in the assay with Staphylococcus aureus [8], 16 mm; in [10] it was 20 mm; in the assay on Pseudomonas aeruginosa [11], 16 mm. Besides, the “inhibition zone (IZ)” value with Aspergillus fumigatus [13] and in the assay with Talaromyces marneffei [15] was 16 mm in each case. In addition, the MIC (in the assay with Staphylococcus aureus [2]; in the assay with Talaromyces marneffei [3]; in the assay with Escherichia coli [4]; in the assay with Aspergillus flavus [5]; with Klebsiella pneumoniae [9]; in [12]) was 6.25 µg/mL (≈ 11.6 µM) each time. In addition, the MIC in the assay on Aspergillus fumigatus [14] and with Pseudomonas aeruginosa [16] was 6.25 µg/mL (≈ 11.6 µM) throughout.

In the case of `COCCn1c(S)nnc1-c1cnc2c(C(F)(F)F)cccc2c1Cl`, the “inhibition zone (IZ)” value in the assay on Klebsiella pneumoniae [1] amounted to 12 mm; in the assay on Escherichia coli [6], 16 mm; with Aspergillus flavus [7] it was 10 mm; with Staphylococcus aureus [8], 10 mm; in assay [10], 10 mm; in the assay on Pseudomonas aeruginosa [11], 10 mm. The “inhibition zone (IZ)” value with Aspergillus fumigatus [13] and with Talaromyces marneffei [15] was 10 mm in each case. The MIC is 12.5 µg/mL (≈ 32.2 µM) against Staphylococcus aureus [2]; 12.5 µg/mL (≈ 32.2 µM) against Talaromyces marneffei [3]; 6.25 µg/mL (≈ 16.1 µM) with Escherichia coli [4]; 12.5 µg/mL (≈ 32.2 µM) against Aspergillus flavus [5]; 12.5 µg/mL (≈ 32.2 µM) against Klebsiella pneumoniae [9]; 12.5 µg/mL (≈ 32.2 µM) in [12]. Further, the MIC against Aspergillus fumigatus [14] and against Pseudomonas aeruginosa [16] was 12.5 µg/mL (≈ 32.2 µM) in each case.

As for `COCCn1c(S)nnc1-c1cnc2c(C(F)(F)F)cccc2c1NCCC(C)(C)C`, the “inhibition zone (IZ)” value is on record as less than 10 mm in the assay with Klebsiella pneumoniae [1]; less than 10 mm in the assay on Escherichia coli [6]; 16 mm in the assay with Aspergillus flavus [7]; less than 10 mm with Staphylococcus aureus [8]; 20 mm in assay [10]; less than 10 mm in the assay on Pseudomonas aeruginosa [11]. Further, the “inhibition zone (IZ)” value with Aspergillus fumigatus [13] and with Talaromyces marneffei [15] was 16 mm in each case. The MIC in the assay on Staphylococcus aureus [2] turned out to be 50 µg/mL (≈ 110 µM); with Talaromyces marneffei [3] it was 6.25 µg/mL (≈ 13.8 µM); against Escherichia coli [4] it was 50 µg/mL (≈ 110 µM); against Aspergillus flavus [5], 6.25 µg/mL (≈ 13.8 µM); against Klebsiella pneumoniae [9], 50 µg/mL (≈ 110 µM); in [12], 6.25 µg/mL (≈ 13.8 µM). For the same molecule, the values for the MIC in the assay on Aspergillus fumigatus [14] and with Pseudomonas aeruginosa [16] were 6.25 µg/mL (≈ 13.8 µM) and 50 µg/mL (≈ 110 µM), respectively.

Consider `OCCCC1CCN(c2c(-c3nnc(S)n3-c3ccccc3)cnc3c(C(F)(F)F)cccc23)CC1`, for which the “inhibition zone (IZ)” value in the assay on Klebsiella pneumoniae [1] is less than 10 mm; in the assay on Escherichia coli [6], 16 mm; with Aspergillus flavus [7], less than 10 mm; in the assay with Staphylococcus aureus [8] it was 16 mm; in [10], less than 10 mm; in the assay with Pseudomonas aeruginosa [11], less than 10 mm. For the same molecule, the “inhibition zone (IZ)” value in the assay with Aspergillus fumigatus [13] and in the assay with Talaromyces marneffei [15] was less than 10 mm throughout. For the same molecule, the MIC against Staphylococcus aureus [2] was determined as 6.25 µg/mL (≈ 12.2 µM); in the assay on Talaromyces marneffei [3], 50 µg/mL (≈ 97.4 µM); in the assay on Escherichia coli [4], 12.5 µg/mL (≈ 24.3 µM); against Aspergillus flavus [5], 50 µg/mL (≈ 97.4 µM); with Klebsiella pneumoniae [9], 50 µg/mL (≈ 97.4 µM); in [12], 50 µg/mL (≈ 97.4 µM). Moreover, the MIC in the assay on Aspergillus fumigatus [14] and with Pseudomonas aeruginosa [16] was 50 µg/mL (≈ 97.4 µM) throughout.

In the case of `FC(F)(F)c1cccc2c(NC3CC3)c(-c3nnc(S)n3-c3ccccc3)cnc12`, the “inhibition zone (IZ)” value in the assay with Klebsiella pneumoniae [1] amounted to 16 mm; in the assay on Escherichia coli [6], 20 mm; with Aspergillus flavus [7], 16 mm; with Staphylococcus aureus [8] it was 16 mm; in assay [10], 20 mm; in the assay on Pseudomonas aeruginosa [11], 16 mm. Further, the “inhibition zone (IZ)” value in the assay with Aspergillus fumigatus [13] and in the assay with Talaromyces marneffei [15] was 16 mm each time. For the same molecule, the MIC (in the assay on Staphylococcus aureus [2]; in the assay with Talaromyces marneffei [3]; in the assay on Escherichia coli [4]; against Aspergillus flavus [5]; against Klebsiella pneumoniae [9]; in assay [12]) was 6.25 µg/mL (≈ 14.6 µM) throughout. Further, the MIC in the assay on Aspergillus fumigatus [14] and with Pseudomonas aeruginosa [16] was 6.25 µg/mL (≈ 14.6 µM) in each case.

Take `FC(F)(F)c1cccc2c(Cl)c(-c3nnc(S)n3-c3ccccc3)cnc12`: the “inhibition zone (IZ)” value with Klebsiella pneumoniae [1] worked out at 16 mm; in the assay on Escherichia coli [6], 20 mm; with Aspergillus flavus [7], 16 mm; in the assay on Staphylococcus aureus [8] it was 16 mm; in assay [10] it was 20 mm; in the assay on Pseudomonas aeruginosa [11], 16 mm. In addition, the “inhibition zone (IZ)” value in the assay with Aspergillus fumigatus [13] and with Talaromyces marneffei [15] was 16 mm each time. Moreover, the MIC (against Staphylococcus aureus [2]; against Talaromyces marneffei [3]; with Escherichia coli [4]; in the assay with Aspergillus flavus [5]; with Klebsiella pneumoniae [9]; in assay [12]) was 6.25 µg/mL (≈ 15.4 µM) in each case. The MIC against Aspergillus fumigatus [14] and against Pseudomonas aeruginosa [16] was 6.25 µg/mL (≈ 15.4 µM) each time.

Consider `CC(C)N1CCN(c2c(-c3nnc(S)n3-c3ccccc3)cnc3c(C(F)(F)F)cccc23)CC1`, for which the “inhibition zone (IZ)” value was less than 10 mm in the assay on Klebsiella pneumoniae [1]; 20 mm with Escherichia coli [6]; less than 10 mm in the assay with Aspergillus flavus [7]; less than 10 mm in the assay with Staphylococcus aureus [8]; less than 10 mm in [10]; less than 10 mm in the assay on Pseudomonas aeruginosa [11]. The “inhibition zone (IZ)” value with Aspergillus fumigatus [13] and in the assay with Talaromyces marneffei [15] was less than 10 mm throughout. For the same molecule, the MIC with Staphylococcus aureus [2] amounted to 50 µg/mL (≈ 100 µM); against Talaromyces marneffei [3] it was 50 µg/mL (≈ 100 µM); against Escherichia coli [4], 6.25 µg/mL (≈ 12.5 µM); against Aspergillus flavus [5] it was 50 µg/mL (≈ 100 µM); against Klebsiella pneumoniae [9], 50 µg/mL (≈ 100 µM); in assay [12], 50 µg/mL (≈ 100 µM). Further, the MIC against Aspergillus fumigatus [14] and against Pseudomonas aeruginosa [16] was 50 µg/mL (≈ 100 µM) throughout.

Consider `OCCCC1CCN(c2c(-c3nnc(S)n3Cc3ccccc3)cnc3c(C(F)(F)F)cccc23)CC1`, for which the “inhibition zone (IZ)” value is recorded as 12 mm with Klebsiella pneumoniae [1]; 16 mm in the assay on Escherichia coli [6]; 10 mm in the assay on Aspergillus flavus [7]; 10 mm in the assay with Staphylococcus aureus [8]; 16 mm in [10]; 10 mm with Pseudomonas aeruginosa [11]. Further, the “inhibition zone (IZ)” value in the assay on Aspergillus fumigatus [13] and with Talaromyces marneffei [15] was 10 mm throughout. In addition, the MIC (in the assay with Staphylococcus aureus [2]; in the assay on Talaromyces marneffei [3]; against Escherichia coli [4]; against Aspergillus flavus [5]; in the assay on Klebsiella pneumoniae [9]; in assay [12]) was 12.5 µg/mL (≈ 23.7 µM) each time. For the same molecule, the MIC in the assay on Aspergillus fumigatus [14] and against Pseudomonas aeruginosa [16] was 12.5 µg/mL (≈ 23.7 µM) in each case.

With `FC(F)(F)c1cccc2c(N3CCOCC3)c(-c3nnc(S)n3Cc3ccccc3)cnc12`, the “inhibition zone (IZ)” value is less than 10 mm in the assay with Klebsiella pneumoniae [1]; 16 mm with Escherichia coli [6]; 10 mm with Aspergillus flavus [7]; 16 mm in the assay on Staphylococcus aureus [8]; 16 mm in assay [10]; less than 10 mm in the assay on Pseudomonas aeruginosa [11]. Also, the “inhibition zone (IZ)” value in the assay on Aspergillus fumigatus [13] and in the assay on Talaromyces marneffei [15] was 10 mm throughout. The MIC stood at 6.25 µg/mL (≈ 13.3 µM) against Staphylococcus aureus [2]; 12.5 µg/mL (≈ 26.5 µM) against Talaromyces marneffei [3]; 12.5 µg/mL (≈ 26.5 µM) in the assay with Escherichia coli [4]; 12.5 µg/mL (≈ 26.5 µM) in the assay on Aspergillus flavus [5]; 50 µg/mL (≈ 106 µM) with Klebsiella pneumoniae [9]; 12.5 µg/mL (≈ 26.5 µM) in [12]. Also, the results for the MIC against Aspergillus fumigatus [14] and with Pseudomonas aeruginosa [16] were 12.5 µg/mL (≈ 26.5 µM) and 50 µg/mL (≈ 106 µM), respectively.

For the origin of these results see ChEMBL document CHEMBL1155347, “Synthesis and antimicrobial activities of novel quinoline derivatives carrying 1,2,4-triazole moiety” (2009).
